Test results from ChEMBL document CHEMBL2093137, “WHO-TDR NTD Screening”.
In brackets after ≈: the same amount, converted by molar mass.

Columns and labels:
[1] = tested on: Trypanosoma brucei brucei; test: WHO-TDR: Human African Trypanosomiasis (HAT); type: functional, organism-based; settings: Squib-427
In short: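 Values are IC50 figures for antiparasitic potency. They come from a whole-organism screen of 10,000 diverse Life Chemicals compounds against bloodstream-form Trypanosoma brucei (Squib 427 strain).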

Onchocerca ochengi [2] = test: (§1) WHO-TDR: Onchocerciasis; type: functional; set-up: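 at 12.5 µM on microfilariae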
In short: (§2)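 Microfilariae of Onchocerca ochengi or Onchocerca lienalis, animal pathogens standing in for the human parasite, were exposed to compounds in a whole-organism screen. The compounds came from a 10,000-compound diverse Life Chemicals library filtered for drug-likeness and reactive groups. Results are expressed as percent inhibition and IC50.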

Trypanosoma cruzi = test: WHO-TDR: Chagas disease; type: functional, organism-based, Homo sapiens; settings: MRC5
In short: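 Whole-organism screen of a 10,000-compound diverse library from Life Chemicals, filtered for drug-likeness and reactive groups, against intracellular amastigotes of Trypanosoma cruzi Tulahuen CL2 beta-galactosidase strain grown in MRC-5SV2 human lung fibroblast host cells. The assay followed previously published standard procedures, with a reference drug as positive control. Antiparasitic potency is reported as IC50.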

Onchocerca ochengi [3] = test: as §1; type: functional; set-up: concentration or dose not given beside the values; in short: as §2; remark: listed apart in the source
Leishmania infantum = test: WHO-TDR: Leishmaniasis; type: functional, organism-based, Mus musculus; settings: Macrophage
In short: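 Values are IC50 figures for antiparasitic potency. They come from a whole-organism screen of a 10,000-compound diverse Life Chemicals library against Leishmania infantum MHOM/MA(BE)/67 amastigotes inside murine peritoneal macrophage host cells.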

[4] = WHO-TDR: Cytotoxicity; type: toxicity, cell-based; settings: human, MRC5 cells
Schistosoma mansoni = test: WHO-TDR: Schistosomiasis; type: functional; set-up: concentration or dose not given beside the values
In short: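 In this whole-organism assay, larval and/or adult worms of Schistosoma mansoni (Puerto Rican strain) were exposed to compounds from a diverse Life Chemicals library of 10,000 members. A reference drug served as positive control. Activity is stated as percent inhibition and IC50.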

Plasmodium falciparum K1 = test: WHO-TDR: Malaria; type: functional, organism-based, Homo sapiens; settings: Erythrocyte
In short: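 Values are IC50 figures for antiplasmodial potency. They come from a whole-organism screen of 10,000 diverse Life Chemicals compounds against Plasmodium falciparum K1 growing inside human red blood cells, run by previously published standard procedures.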

Onchocerca lienalis = test: as §1; type: functional; set-up: concentration or dose not given beside the values; in short: as §2;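 note: at 12.5 µM on microfilariae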
Brugia malayi = test: WHO-TDR: Lymphatic Filariasis; type: functional; set-up: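 tested at 10 µM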
In short: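 In a whole-organism assay, Brugia malayi microfilariae were screened against a diverse Life Chemicals library that had been filtered for drug-likeness and reactive groups. That library comprised 10,000 compounds. Activity is expressed as percent inhibition and as IC50.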

Row | SMILES | IC50 [1] [µg/mL] | IC50 (Leishmania infantum) [µg/mL] | IC50 (Plasmodium falciparum K1) [µg/mL] | % Inhibition (Onchocerca ochengi [2]) [%] | IC50 (Trypanosoma cruzi) [µg/mL] | % Inhibition (Onchocerca ochengi [3]) [%] | IC50 [4] [µg/mL] | % Inhibition (Schistosoma mansoni) [%] | % Inhibition (Onchocerca lienalis) [%] | % Inhibition (Brugia malayi) [%]
1 | COc1ccc(-c2ccc(OCCNS(=O)(=O)c3ccc(Cl)s3)nn2)cc1 | > 12.8 | > 12.8 | > 12.8 | – | 0.788 (≈ 1.85 µM) | – | 5.41 (≈ 12.7 µM) | 0 | 33.3 | 0
2 | CCOc1ccc(-c2ccc(OCCNS(=O)(=O)c3cc(C)c(C)cc3C)nn2)cc1 | 4.24 (≈ 9.6 µM) | > 13.2 | > 13.2 | – | 0.752 (≈ 1.7 µM) | – | > 13.2 | 0 | 13.3 | 0
3 | Cc1cc(=O)[nH]c(-n2nc(C)cc2NC(=O)c2ccc(S(=O)(=O)N3CCCCC3)cc2)n1 | 0.449 (≈ 0.983 µM) | 4.43 (≈ 9.71 µM) | 0.137 (≈ 0.3 µM) | 0 | 0.418 (≈ 0.915 µM) | 0 | 0.445 (≈ 0.975 µM) | 25 | – | –
4 | Cc1cc(=O)[nH]c(-n2nc(C)cc2NC(=O)C2c3ccccc3Oc3ccccc32)n1 | 0.876 (≈ 2.12 µM) | 4.01 (≈ 9.71 µM) | 0.657 (≈ 1.59 µM) | 0 | < 0.124 | 0 | 0.504 (≈ 1.22 µM) | 50 | – | –
5 | COc1ccc(Cl)cc1C(=O)Nc1cc(C)nn1-c1nc2c(c(=O)[nH]1)CCC2 | 0.388 (≈ 0.97 µM) | 6.21 (≈ 15.5 µM) | > 12 | 0 | 0.361 (≈ 0.902 µM) | 0 | 0.685 (≈ 1.71 µM) | 50 | – | –
6 | Cc1cc(NC(=O)C2(c3ccc(Cl)cc3)CCCC2)n(-c2nc3c(c(=O)[nH]2)CCC3)n1 | 0.42 (≈ 0.959 µM) | > 13.1 | 0.644 (≈ 1.47 µM) | 0 | 0.37 (≈ 0.844 µM) | 0 | 0.338 (≈ 0.772 µM) | 56.7 | – | –
7 | Cc1cc(NC(=O)c2cccs2)n(-c2nc3c(c(=O)[nH]2)CCC3)n1 | 3.2 (≈ 9.37 µM) | 5.3 (≈ 15.5 µM) | 10.2 (≈ 30 µM) | 0 | 0.56 (≈ 1.64 µM) | 0 | 2.03 (≈ 5.94 µM) | 0 | – | –
8 | O=C(c1ccco1)N1CCN(c2ccc(-c3cccs3)nn2)CC1 | > 10.2 | > 10.2 | 5.12 (≈ 15 µM) | 0 | > 10.2 | 100 | > 10.2 | 0 | – | –
9 | CCOc1cccc2cc(-c3csc(NC(=O)c4sc5ccccc5c4Cl)n3)oc12 | 0.237 (≈ 0.521 µM) | 3.69 (≈ 8.11 µM) | > 13.6 | 0 | 11.8 (≈ 25.9 µM) | 0 | 0.237 (≈ 0.521 µM) | 0 | – | –
10 | O=C(Nc1nc(-c2ccncc2)cs1)C1CCCN(S(=O)(=O)c2cccs2)C1 (centres undefined) | 4.33 (≈ 9.95 µM) | > 13 | > 13 | 0 | 0.534 (≈ 1.23 µM) | 50 | 9.25 (≈ 21.3 µM) | 0 | – | –
11 | O=C(Nc1nc(-c2ccncc2)cs1)C1CCCN(S(=O)(=O)c2ccc(Cl)s2)C1 (centres undefined) | 4.5 (≈ 9.6 µM) | 4.55 (≈ 9.71 µM) | 6.68 (≈ 14.2 µM) | 0 | 0.243 (≈ 0.518 µM) | 50 | > 14.1 | 0 | – | –
12 | Cc1nnc(NC(=O)COc2cccc3ccc(N4CCCC(C)C4)nc23)s1 (centres undefined) | > 11.9 | 6.18 (≈ 15.5 µM) | > 11.9 | 0 | 0.407 (≈ 1.02 µM) | 50 | > 11.9 | 0 | – | –
13 | O=C(CC1CCCCN1S(=O)(=O)c1ccc(Cl)cc1)Nc1ccc2c(c1)OCO2 (centres undefined) | 4.24 (≈ 9.71 µM) | > 13.1 | > 13.1 | 0 | 0.789 (≈ 1.81 µM) | 0 | > 13.1 | 0 | – | –
14 | Cc1ccc(S(=O)(=O)N2CCCCC2CC(=O)Nc2ccc(Cl)cc2)cc1 (centres undefined) | 5.79 (≈ 14.2 µM) | > 12.2 | > 12.2 | 0 | 0.421 (≈ 1.03 µM) | 0 | > 12.2 | 0 | – | –
15 | Cc1ccc(S(=O)(=O)N2CCCCC2CC(=O)Nc2ccc(F)c(C(F)(F)F)c2)cc1 (centres undefined) | 6.11 (≈ 13.3 µM) | > 13.8 | > 13.8 | 0 | 0.889 (≈ 1.94 µM) | 0 | > 13.8 | 0 | – | –
16 | O=C(CC1CCCCN1S(=O)(=O)c1ccc(Cl)cc1)NCCC1=CCCCC1 (centres undefined) | 4.23 (≈ 9.95 µM) | 6.6 (≈ 15.5 µM) | > 12.7 | 0 | 0.517 (≈ 1.22 µM) | 0 | 12.7 (≈ 30 µM) | 0 | – | –
17 | CCOC(=O)c1ccc(NC(=O)CC2CCCCN2S(=O)(=O)c2ccc(OC)cc2)cc1 (centres undefined) | 4.53 (≈ 9.83 µM) | > 13.8 | > 13.8 | 0 | 0.449 (≈ 0.975 µM) | 0 | 2.03 (≈ 4.4 µM) | 0 | – | –
18 | Cc1ccc2c(c1)NC(=O)c1cc(NC(=O)C3CCCC3)ccc1O2 | > 10.1 | > 10.1 | 0.441 (≈ 1.31 µM) | 0 | > 10.1 | 0 | > 10.1 | 0 | – | –
19 | COc1ccc2oc(-c3csc(NC(=O)c4cccc(OC)c4OC)n3)cc2c1 | > 12.3 | 0.638 (≈ 1.55 µM) | > 12.3 | 0 | > 12.3 | 0 | > 12.3 | 0 | – | –
20 | CCOC(=O)CCNC(=O)NCC1CC(=O)N(c2ccc(Cl)cc2)C1 (centres undefined) | > 11 | > 11 | > 11 | 100 | > 11 | – | > 11 | 0 | – | –

Second part, led by results:

Row | IC50 [1] [µg/mL] | IC50 (Leishmania infantum) [µg/mL] | IC50 (Plasmodium falciparum K1) [µg/mL] | SMILES | % Inhibition (Onchocerca ochengi [2]) [%] | IC50 (Trypanosoma cruzi) [µg/mL] | % Inhibition (Onchocerca ochengi [3]) [%] | IC50 [4] [µg/mL] | % Inhibition (Schistosoma mansoni) [%] | % Inhibition (Onchocerca lienalis) [%] | % Inhibition (Brugia malayi) [%]
21 | 3.56 (≈ 9.37 µM) | 3.6 (≈ 9.49 µM) | 4.74 (≈ 12.5 µM) | Cc1cc(=O)[nH]c(-n2nc(C)cc2NC(=O)/C=C/c2ccc3c(c2)OCO3)n1 | 0 | 0.801 (≈ 2.11 µM) | 0 | 3.73 (≈ 9.85 µM) | 0 | – | –
22 | 1.96 (≈ 5.43 µM) | 5.62 (≈ 15.5 µM) | 3.62 (≈ 10 µM) | Cc1cc(=O)[nH]c(-n2nc(C)cc2NC(=O)c2c(F)cccc2Cl)n1 | 0 | 0.331 (≈ 0.915 µM) | 0 | 0.39 (≈ 1.08 µM) | 0 | – | –
23 | > 11.3 | > 11.3 | > 11.3 | Cc1cc(=O)[nH]c(-n2nc(C)cc2NC(=O)c2ccccc2C(F)(F)F)n1 | 0 | 0.409 (≈ 1.08 µM) | 0 | 2.61 (≈ 6.91 µM) | 0 | – | –
24 | 0.338 (≈ 0.983 µM) | > 10.3 | 0.493 (≈ 1.44 µM) | CCc1cc(=O)[nH]c(-n2nc(C)cc2NC(=O)Cc2cccs2)n1 | 0 | 0.276 (≈ 0.804 µM) | 100 | 0.293 (≈ 0.853 µM) | 0 | – | –
25 | < 0.119 | 3.84 (≈ 9.71 µM) | 0.119 (≈ 0.3 µM) | CCCc1cc(=O)[nH]c(-n2nc(C)cc2NC(=O)C23CC4CC(CC(C4)C2)C3)n1 | 75 | < 0.119 | 100 | < 0.119 | 100 | – | –
26 | 0.47 (≈ 1.08 µM) | > 13.1 | 5.1 (≈ 11.7 µM) | CCCc1cc(=O)[nH]c(-n2nc(C)cc2NC(=O)COc2ccc(Cl)cc2Cl)n1 | 0 | 0.395 (≈ 0.904 µM) | 75 | 0.362 (≈ 0.83 µM) | 0 | – | –
27 | 0.39 (≈ 0.96 µM) | 3.94 (≈ 9.71 µM) | 0.703 (≈ 1.73 µM) | CCCc1cc(=O)[nH]c(-n2nc(C)cc2NC(=O)c2ccc(Br)o2)n1 | 0 | < 0.122 | 50 | 0.441 (≈ 1.08 µM) | 75 | – | –
28 | 3.99 (≈ 8.9 µM) | 4.36 (≈ 9.71 µM) | > 13.5 | CCCc1cc(=O)[nH]c(-n2nc(C)cc2NC(=O)C2CC(=O)N(c3ccc(C)c(C)c3)C2)n1 (centres undefined) | 0 | 1.28 (≈ 2.86 µM) | 50 | 4.51 (≈ 10 µM) | 0 | – | –
29 | 0.377 (≈ 0.971 µM) | > 11.6 | 2.07 (≈ 5.33 µM) | Cc1cc(NC(=O)COc2ccc(Cl)cc2)n(-c2nc(C)c(C)c(=O)[nH]2)n1 | 0 | 0.359 (≈ 0.926 µM) | 50 | 0.338 (≈ 0.872 µM) | 0 | – | –
30 | 0.327 (≈ 0.811 µM) | 0.627 (≈ 1.55 µM) | 0.399 (≈ 0.989 µM) | CCOc1ccc2ccccc2c1C(=O)Nc1cc(C)nn1-c1nc(C)cc(=O)[nH]1 | 60 | < 0.121 | 100 | 0.364 (≈ 0.902 µM) | 100 | – | –
